According to ChEMBL document CHEMBL4043142, “Discovery of new leads against Mycobacterium tuberculosis using scaffold hopping and shape based similarity” (Bioorg Med Chem, 2017):
pIC50: −log10 of the molar value. In brackets after ≈: the same amount, converted by molar mass.

Key:
[1] = system: Mycobacterium tuberculosis; experiment: Antitubercular activity against Mycobacterium tuberculosis H37Rv after 5 days by microplate alamar blue assay; assay type: functional; conditions: 120 h
[2] = system: Acinetobacter baumannii; experiment: Antimicrobial activity against gram-negative Acinetobacter baumannii ATCC 19606 at 32 ug/ml after 18 hrs; assay type: functional; conditions: ATCC 19606 = CIP 70.34 = JCM 6841, 18 h
How it was run: (§1)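 Whole-cell growth inhibition screen at a single final concentration of 32 µg/mL, in duplicate on different plates, with 0.3% DMSO final. Bacteria grown overnight in cation-adjusted Mueller Hinton broth at 37°C, diluted 40-fold, and grown 1.5-3 h to mid-log. Wells seeded at 5×10^5 CFU/mL and incubated 18 h at 37°C without shaking. OD600 read; percent inhibition calculated against media-only and untreated-bacteria controls on the same plate. Colistin (Gram-negative) and vancomycin (Gram-positive) were the standards.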

[3] = system: Pseudomonas aeruginosa; experiment: Antimicrobial activity against gram-negative Pseudomonas aeruginosa ATCC 27853 at 32 ug/ml after 18 hrs; assay type: functional; conditions: ATCC 27853, 18 h; how it was run: as §1
[4] = system: Candida albicans; experiment: Antifungal activity against Candida albicans ATCC 90028 at 32 ug/ml after 24 hrs; assay type: functional; conditions: ATCC 90028, 24 h
[5] = system: Cryptococcus neoformans; experiment: Antifungal activity against Cryptococcus neoformans var. grubii ATCC 208821 at 32 ug/ml after 24 hrs; assay type: functional; conditions: ATCC 208821, 24 h
How it was run: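 Single-concentration antifungal screen at a final 32 µg/mL, n=2 on different plates. Fungi grown 3 days on YPD agar at 30°C; suspension of 1-5×10^6 cells/mL made from five colonies, then diluted in YNB broth. Incubated 35°C for 24 h without shaking. C. albicans read at OD530. C. neoformans read as OD600-570 after resazurin (0.001% final) and a further 2 h at 35°C. Inhibition calculated against on-plate controls; fluconazole was the standard.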

[6] = system: Mycobacterium tuberculosis; experiment: Antitubercular activity against Mycobacterium tuberculosis H37Rv at 50 ug/ml after 5 days by microplate alamar blue assay relative to control; assay type: functional; conditions: 120 h
How it was run: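 M. tuberculosis H37Rv tested by microplate alamar blue assay, reading the resazurin-to-resorufin colour change, at an initial 50 µg/ml. Rifampicin and isoniazid were the standards.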

[7] = system: Staphylococcus aureus; experiment: Antimicrobial activity against gram-positive Staphylococcus aureus ATCC 43300 at 32 ug/ml after 18 hrs; assay type: functional; conditions: ATCC 43300, 18 h; how it was run: as §1
[8] = system: Liver; experiment: Drug level in rat liver microsomes treated with p-nitrophenol after 60 mins; assay type: ADME, microsome; conditions: 1 h
How it was run: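 p-Nitrophenol incubated 60 min with rat liver microsomes as the positive control; its conversion to p-nitrocatechol was measured.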

[9] = system: HepG2; experiment: Cytotoxicity against human HepG2 cells after 24 hrs by MTT assay; assay type: cell-based; conditions: HepG2, 24 h
How it was run: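 HepG2 cells seeded at 25,000-50,000 per well and allowed to adhere about 24 h at 37°C in 5% CO2. Serial dilutions (300, 100, 50, 10, 1, 0.1 µM) added in triplicate and incubated 24 h. MTT added to 10% of the total volume for 2-4 h in the dark. Formazan dissolved in 100% DMSO, absorbance read at 570 nm, and IC50 calculated.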

[10] = Cytotoxicity against African green monkey Vero cells after 72 hrs by sulforhodamine B assay; assay type: cell-based; conditions: chlorocebus sabaeus
[11] = Drug metabolism in rat liver microsomes after 60 mins; assay type: ADME, microsome; conditions: read-out: Drug metabolism
How it was run: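 Rat liver microsomes incubated with compound for 60 min. Stability followed as the peak area ratio of compound to internal standard. p-Nitrophenol conversion to p-nitrocatechol served as the positive control.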

[12] = system: Klebsiella pneumoniae; experiment: Antimicrobial activity against gram-negative Klebsiella pneumoniae ATCC 700603 at 32 ug/ml after 18 hrs; assay type: functional; conditions: ATCC 700603, 18 h; how it was run: as §1
[13] = system: Mycobacterium tuberculosis; experiment: Antitubercular activity against Mycobacterium tuberculosis H37Rv ATCC 25618 after 6 days by resazurin dye based assay; assay type: functional; conditions: H37Rv ATCC 25618, 144 h
[14] = system: Vero; experiment: Cytotoxicity against African green monkey Vero cells after 72 hrs by MTT assay; assay type: cell-based; conditions: Chlorocebus sabaeus
[15] = system: HepG2; experiment: Cytotoxicity against human HepG2 cells after 48 hrs by CellTiter-Glo assay; assay type: cell-based; conditions: HepG2, 48 h
[16] = Half life in mouse microsomes; assay type: ADME, Microsome
[17] = Protection index, ratio of IC50 for HepG2 cells to MIC for Mycobacterium tuberculosis H37Rv
[18] = Protection index, ratio of IC50 for African green monkey Vero cells to MIC for Mycobacterium tuberculosis H37Rv
[19] = system: Mycobacterium tuberculosis; experiment: Antitubercular activity against clinical isolates of Mycobacterium tuberculosis by broth microdilution assay; assay type: functional

SMILES	MIC95 [1]	inhibition at 32 µg/mL [3]	inhibition at 32 µg/mL [4]	inhibition at 50 µg/mL [6]	inhibition at 32 µg/mL [7]	further results
COc1cccc(-c2nc3ccccc3n2-c2ccc(Cl)cc2)c1	> 50 mg/L	2.25 to 13%	4.73 to 28.1%	67%	–	inhibition at 32 µg/mL [2]: 49.4 to 50.8%; inhibition at 32 µg/mL [5]: 6.16 to 19.6%
COc1ccc(-c2nc3ccccc3n2-c2cccc(OC)c2)cc1	> 50 mg/L	9.8 to 11.2%	5.26 to 8.76%	14%	7.42 to 20.4%	inhibition at 32 µg/mL [2]: 19.7 to 59.9%
O=[N+]([O-])c1ccc(O)c(O)c1 [4-Nitrocatechol]	–	–	–	–	–	Drug metabolism [8]: Metabolite_Detected
COc1ccc(-c2nc3ccccc3n2-c2ccc(Cl)cc2)cc1OC	20.3 mg/L (≈ 55.6 µM)	–	7.63 to 8.23%	95%	1.03 to 9.81%	inhibition at 32 µg/mL [2]: 39.9 to 42.6%; inhibition at 32 µg/mL [5]: 0.95 to 4.02%; pIC50 [9]: 4.30; GI50 at 72 h [10]: 8.2 µM; metabolised at 1 h [11]: 5%
Cc1ccn2c(CN3CCOCC3)c(-c3ccccc3)nc2c1	40 mg/L (≈ 130 µM)	10.6 to 15.2%	0.89 to 1.68%	95%	15.8 to 23.5%	–
COc1ccc(-c2nc3ccccc3n2-c2ccc(Br)cc2)cc1	> 50 mg/L	–	9.75 to 11.7%	92%	12.3 to 15%	inhibition at 32 µg/mL [2]: 1.56 to 58.1%; pIC50 [9]: 3.95; GI50 at 72 h [10]: 5 µM; metabolised at 1 h [11]: 2%
Cc1ccn2c(CN3CCCCC3)c(-c3ccccc3)nc2c1	33.7 mg/L (≈ 110 µM)	–	–	95%	–	–
c1ccc(-c2nc3ccccn3c2CN2CCOCC2)cc1	> 50 mg/L	9.04 to 16.5%	0.3 to 6.38%	95%	26.1 to 28.6%	inhibition at 32 µg/mL [12]: 2.52 to 13.8%; inhibition at 32 µg/mL [5]: 2.71 to 3.04%
CSc1ccc(-c2cc(CN3CCSCC3)c(C)n2-c2ccc(F)cc2)cc1	–	–	–	–	–	MIC [13]: 0.16 µM (≈ 0.066 µg/mL); pIC50 [14]: 4.82; pIC50 [15]: 5.23; half-life [16]: 10 min; Ratio [17]: 127.5 - 1937.5; Ratio [18]: 127.5 - 1937.5
COc1ccc(-c2nc3ccccc3n2-c2cc(C)ccc2C)cc1	> 50 mg/L	5.72 to 19.7%	1.69 to 4.32%	80%	9.57 to 10%	inhibition at 32 µg/mL [2]: 3.5 to 38.8%
COc1ccc(-c2nc3ccccc3n2-c2ccc(Cl)cc2)c(OC)c1	48.3 mg/L (≈ 132 µM)	–	2.68 to 3.53%	95%	10.9 to 14.2%	inhibition at 32 µg/mL [12]: 3.25 to 9.39%
COc1ccc(-c2nc3ccccc3n2-c2ccc(F)cc2)cc1	> 50 mg/L	5.18 to 12.8%	1.62 to 1.69%	6%	11.6 to 12.7%	–
Cc1ccn2c(CN3CCOCC3)c(-c3ccc(F)cc3)nc2c1	23.9 mg/L (≈ 73.5 µM)	9.71 to 27%	2.74 to 7.44%	95%	20.1 to 21.8%	–
COc1ccc(-c2cc(CN3CCSCC3)c(C)n2-c2ccc(F)cc2)cc1	–	–	–	–	–	MIC [13]: 0.2 µM (≈ 0.0793 µg/mL); pIC50 [14]: < 3.52; pIC50 [15]: < 2.62; half-life [16]: < 5 min; Ratio [17]: 127.5 - 1937.5; Ratio [18]: 127.5 - 1937.5
Fc1ccc(-c2nc3ccccn3c2CN2CCOCC2)cc1	22.2 mg/L (≈ 71.3 µM)	11 to 14.3%	0.63 to 5.39%	95%	22.3 to 30.3%	–
Oc1ccc(-c2nc(-c3ccccc3)cn2-c2ccccc2)cc1	17.8 mg/L (≈ 57 µM)	–	–	95%	–	–
c1ccc(-c2nc3ccccn3c2CN2CCCCC2)cc1	> 50 mg/L	11.4 to 17.7%	2.41 to 3.93%	95%	14.8 to 19.4%	inhibition at 32 µg/mL [2]: 1.56 to 10.4%
Cc1ccc2nc(-c3ccc(F)cc3)c(CN3CCOCC3)n2c1	17 mg/L (≈ 52.2 µM)	–	3.4 to 6.17%	95%	25.1 to 26.2%	–
COc1ccc(-c2nc3ccccc3n2-c2ccccc2)cc1O	8 mg/L (≈ 25.3 µM)	1.32 to 7.73%	6.64 to 11.3%	95%	7.7 to 15.5%	–
COc1ccc(-c2nc3ccccc3n2-c2ccc(Cl)cc2)cc1	2.3 mg/L (≈ 6.87 µM)	1.34 to 9.75%	12.2 to 12.9%	95%	–	pIC50 [9]: 3.69; GI50 at 72 h [10]: 29 µM; metabolised at 1 h [11]: 0%
CO[C@H]1/C=C/O[C@@]2(C)Oc3c(C)c(O)c4c(O)c(c(/C=N/N5CCN(C)CC5)c(O)c4c3C2=O)NC(=O)/C(C)=C\C=C\[C@H](C)[C@H](O)[C@@H](C)[C@@H](O)[C@@H](C)[C@H](OC(C)=O)[C@@H]1C [RIFAMPIN]	0.03 to 0.5 mg/L (≈ 0.0365 to 0.608 µM)	–	–	95%	–	–
Cc1ccc(-c2cc(CN3CCSCC3)c(C)n2-c2ccc(F)cc2)cc1	–	–	–	–	–	MIC [13]: 0.16 µM (≈ 0.0609 µg/mL); pIC50 [14]: 3.75; pIC50 [15]: 4.62; half-life [16]: 8.2 min; Ratio [17]: 127.5 - 1937.5; Ratio [18]: 127.5 - 1937.5
NNC(=O)c1ccncc1 [ISONIAZID]	0.06 to 0.11 mg/L (≈ 0.438 to 0.802 µM)	–	–	95%	–	–
Cc1c(CN2CCOCC2)cc(-c2ccc(C(C)C)cc2)n1-c1ccc(F)cc1	–	–	–	–	–	MIC [13]: 0.12 µM (≈ 0.0471 µg/mL); pIC50 [14]: 4.30; pIC50 [15]: 4.82; half-life [16]: > 30 min
Cc1c(CN2CCN(C)CC2)cc(-c2ccc(Cl)cc2)n1-c1ccc(Cl)cc1	–	–	–	–	–	MIC [13]: 5 µM (≈ 2.07 µg/mL); pIC50 [15]: 5.11; half-life [16]: > 30 min; Ratio [17]: 127.5 - 1937.5; Ratio [18]: 127.5 - 1937.5; MIC [19]: 1.5 mg/L (≈ 3.62 µM)
COc1ccc(-c2nc(-c3ccccc3)cn2-c2ccccc2)cc1	20.3 mg/L (≈ 62.2 µM)	2.98 to 16.6%	17.5 to 26.4%	95%	3.07 to 13.3%	inhibition at 32 µg/mL [2]: 23.1 to 34.8%
COc1ccc(-c2nc3ccccc3n2-c2cccc(Cl)c2)cc1	> 50 mg/L	7.07 to 24.5%	4.66 to 7.76%	0%	14.1 to 16%	–
COc1ccc(-c2nc3ccccc3n2-c2ccc(C(C)C)cc2)cc1	> 50 mg/L	6.29 to 15.7%	13.1 to 14.2%	68%	6.25 to 12.4%	inhibition at 32 µg/mL [2]: 23.8 to 36.1%; inhibition at 32 µg/mL [5]: 7.06 to 11%
